Reference: ChEMBL document CHEMBL4270623, “Identification of novel inhibitors of histone acetyltransferase hMOF through high throughput screening” (Eur J Med Chem, 2018)
Values belong to the compound of their own block, whether it stands above or below them. Active and inactive are the calls of the source. The calls are words filed in the database; no cut-off is given here.

Key:
[1] = biological target: T1, Histone acetyltransferase KAT8 (Homo sapiens) (UniProt Q9H7Z6); test: Inhibition of human His-tagged MOF at 100 uM using histone H4 substrate by radioactive acetylation assay relative to control
T1 sequence (whole entry): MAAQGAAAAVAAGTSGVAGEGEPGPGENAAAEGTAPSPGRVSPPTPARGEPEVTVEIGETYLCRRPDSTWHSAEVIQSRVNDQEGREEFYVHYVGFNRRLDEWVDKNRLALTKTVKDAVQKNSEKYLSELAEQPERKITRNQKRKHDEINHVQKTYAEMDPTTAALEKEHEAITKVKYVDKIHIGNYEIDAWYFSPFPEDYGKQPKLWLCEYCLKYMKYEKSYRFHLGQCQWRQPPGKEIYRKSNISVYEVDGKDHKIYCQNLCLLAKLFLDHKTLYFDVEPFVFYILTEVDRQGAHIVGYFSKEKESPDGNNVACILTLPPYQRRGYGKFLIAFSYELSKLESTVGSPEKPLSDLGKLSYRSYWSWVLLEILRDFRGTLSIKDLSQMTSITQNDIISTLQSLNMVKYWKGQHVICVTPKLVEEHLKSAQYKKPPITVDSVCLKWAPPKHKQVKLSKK
Procedure, shortened: (§1)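 His6-tagged hMOF catalytic domain (173-458) from E. coli, preincubated with compound for 15 min at room temperature in modified Tris buffer pH 7.5, then given biotinylated H4-derived peptide and [3H]acetyl-CoA. Reaction ran 240 min at room temperature, was captured on a streptavidin Flashplate, washed and scintillation-counted. Percent inhibition computed; IC50 from a nonlinear dose-response fit.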

[2] = biological target: T1, Histone acetyltransferase KAT8 (Homo sapiens); test: Inhibition of human His-tagged MOF at 50 uM using histone H4 substrate by radioactive acetylation assay relative to control; procedure, shortened: as §1
[3] = biological target: T2, Histone acetyltransferase KAT8 (Homo sapiens, UniProt Q9H7Z6); test: Inhibition of human His-tagged MOF using histone H4 substrate by radioactive acetylation assay; procedure, shortened: as §1
T2 sequence (Q9H7Z6 whole entry): T1 sequence (whole entry)

[4] = biological target: T2, Histone acetyltransferase KAT8; test: Inhibition of human His-tagged MOF preincubated for 10 mins followed by biotin-labeled H4K16 substrate addition measured after 30 mins in presence of acetyl-CoA by alphascreen assay
[5] = biological target: T1, Histone acetyltransferase KAT8 (Homo sapiens); test: Inhibition of MOF in human HCT116 cells assessed as decrease in H4K16 acetylation level after 24 hrs by Western blot analysis; type: cell-based
Procedure, shortened: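 HCT116 cells treated for 24 h. Lysates run on 4–16% SDS-PAGE, transferred to nitrocellulose, blocked in 5% milk/PBST, primary antibody overnight at 4 °C, HRP donkey anti-rabbit secondary at 1:10000 for 1 h; H4K16 acetylation level read.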

HCT-116 [6] = test: Inhibition of colony formation in human HCT116 cells at 100 uM after 14 days by crystal violet staining based assay; type: functional, cell-based
Homo sapiens [7] = species: Homo sapiens; test: Selectivity ratio of IC50 for HDAC1 (unknown origin) to IC50 for human His-tagged MOF by alphascreen assay
HCT-116 [8] = test: Inhibition of colony formation in human HCT116 cells after 14 days by crystal violet staining based assay; type: functional, cell-based
[9] = biological target: T1, Histone acetyltransferase KAT8 (Homo sapiens); test: Inhibition of human His-tagged MOF using constant concentration acetyl-CoA and varying levels of histone H4 substrate by radioactive acetylation assay
Histone deacetylase 1 = Histone deacetylase 1 (Homo sapiens, UniProt Q13547); test: Inhibition of HDAC1 (unknown origin)
Sequence of Histone deacetylase 1 (Q13547 whole entry): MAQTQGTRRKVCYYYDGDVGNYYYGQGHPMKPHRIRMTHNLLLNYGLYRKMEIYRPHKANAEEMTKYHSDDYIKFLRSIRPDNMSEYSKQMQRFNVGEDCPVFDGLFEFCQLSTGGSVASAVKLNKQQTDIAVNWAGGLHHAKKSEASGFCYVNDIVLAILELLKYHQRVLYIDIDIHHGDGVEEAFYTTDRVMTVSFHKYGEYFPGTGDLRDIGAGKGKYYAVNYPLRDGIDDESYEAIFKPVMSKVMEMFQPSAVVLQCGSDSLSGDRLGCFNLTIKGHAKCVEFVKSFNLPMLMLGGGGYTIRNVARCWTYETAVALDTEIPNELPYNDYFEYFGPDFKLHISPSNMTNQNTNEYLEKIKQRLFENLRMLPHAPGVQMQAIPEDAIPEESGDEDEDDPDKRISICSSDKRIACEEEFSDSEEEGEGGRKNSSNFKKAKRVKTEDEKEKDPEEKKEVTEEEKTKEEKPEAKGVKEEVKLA

[10] = biological target: T1, Histone acetyltransferase KAT8 (Homo sapiens); test: Inhibition of MOF in human HCT116 cells assessed as decrease in UCP2 mRNA level after 3 days by quantitative real-time PCR analysis
Homo sapiens [11] = species: Homo sapiens; test: Selectivity ratio of IC50 for PRMT1 (unknown origin) to IC50 for human His-tagged MOF by alphascreen assay
[12] = biological target: Protein arginine N-methyltransferase 1 (Homo sapiens, UniProt Q99873); test: Inhibition of PRMT1 (unknown origin)
Sequence of Protein arginine N-methyltransferase 1 (Q99873 whole entry): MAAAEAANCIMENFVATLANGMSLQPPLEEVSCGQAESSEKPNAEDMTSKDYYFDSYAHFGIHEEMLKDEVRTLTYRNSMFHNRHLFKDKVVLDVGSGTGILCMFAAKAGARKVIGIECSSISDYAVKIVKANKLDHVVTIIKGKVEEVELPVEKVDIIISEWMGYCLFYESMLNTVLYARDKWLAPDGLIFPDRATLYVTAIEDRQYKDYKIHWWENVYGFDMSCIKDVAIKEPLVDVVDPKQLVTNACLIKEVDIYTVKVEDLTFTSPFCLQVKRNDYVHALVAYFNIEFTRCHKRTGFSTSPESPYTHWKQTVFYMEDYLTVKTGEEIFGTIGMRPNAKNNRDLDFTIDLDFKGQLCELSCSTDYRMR

HCT-116 [13] = test: Upregulation of IFI16 mRNA level in human HCT116 cells at 50 to 100 uM after 3 days by quantitative real-time PCR analysis
[14] = biological target: T1, Histone acetyltransferase KAT8 (Homo sapiens); test: Inhibition of MOF in human HCT116 cells assessed as decrease in SKP2 mRNA level after 3 days by quantitative real-time PCR analysis
Homo sapiens [15] = species: Homo sapiens; test: Selectivity ratio of IC50 for DNMT1 (unknown origin) to IC50 for human His-tagged MOF by alphascreen assay
[16] = biological target: DNA (cytosine-5)-methyltransferase 1 (Homo sapiens, UniProt P26358); test: Inhibition of DNMT1 (unknown origin)
Sequence of DNA (cytosine-5)-methyltransferase 1 (P26358 whole entry): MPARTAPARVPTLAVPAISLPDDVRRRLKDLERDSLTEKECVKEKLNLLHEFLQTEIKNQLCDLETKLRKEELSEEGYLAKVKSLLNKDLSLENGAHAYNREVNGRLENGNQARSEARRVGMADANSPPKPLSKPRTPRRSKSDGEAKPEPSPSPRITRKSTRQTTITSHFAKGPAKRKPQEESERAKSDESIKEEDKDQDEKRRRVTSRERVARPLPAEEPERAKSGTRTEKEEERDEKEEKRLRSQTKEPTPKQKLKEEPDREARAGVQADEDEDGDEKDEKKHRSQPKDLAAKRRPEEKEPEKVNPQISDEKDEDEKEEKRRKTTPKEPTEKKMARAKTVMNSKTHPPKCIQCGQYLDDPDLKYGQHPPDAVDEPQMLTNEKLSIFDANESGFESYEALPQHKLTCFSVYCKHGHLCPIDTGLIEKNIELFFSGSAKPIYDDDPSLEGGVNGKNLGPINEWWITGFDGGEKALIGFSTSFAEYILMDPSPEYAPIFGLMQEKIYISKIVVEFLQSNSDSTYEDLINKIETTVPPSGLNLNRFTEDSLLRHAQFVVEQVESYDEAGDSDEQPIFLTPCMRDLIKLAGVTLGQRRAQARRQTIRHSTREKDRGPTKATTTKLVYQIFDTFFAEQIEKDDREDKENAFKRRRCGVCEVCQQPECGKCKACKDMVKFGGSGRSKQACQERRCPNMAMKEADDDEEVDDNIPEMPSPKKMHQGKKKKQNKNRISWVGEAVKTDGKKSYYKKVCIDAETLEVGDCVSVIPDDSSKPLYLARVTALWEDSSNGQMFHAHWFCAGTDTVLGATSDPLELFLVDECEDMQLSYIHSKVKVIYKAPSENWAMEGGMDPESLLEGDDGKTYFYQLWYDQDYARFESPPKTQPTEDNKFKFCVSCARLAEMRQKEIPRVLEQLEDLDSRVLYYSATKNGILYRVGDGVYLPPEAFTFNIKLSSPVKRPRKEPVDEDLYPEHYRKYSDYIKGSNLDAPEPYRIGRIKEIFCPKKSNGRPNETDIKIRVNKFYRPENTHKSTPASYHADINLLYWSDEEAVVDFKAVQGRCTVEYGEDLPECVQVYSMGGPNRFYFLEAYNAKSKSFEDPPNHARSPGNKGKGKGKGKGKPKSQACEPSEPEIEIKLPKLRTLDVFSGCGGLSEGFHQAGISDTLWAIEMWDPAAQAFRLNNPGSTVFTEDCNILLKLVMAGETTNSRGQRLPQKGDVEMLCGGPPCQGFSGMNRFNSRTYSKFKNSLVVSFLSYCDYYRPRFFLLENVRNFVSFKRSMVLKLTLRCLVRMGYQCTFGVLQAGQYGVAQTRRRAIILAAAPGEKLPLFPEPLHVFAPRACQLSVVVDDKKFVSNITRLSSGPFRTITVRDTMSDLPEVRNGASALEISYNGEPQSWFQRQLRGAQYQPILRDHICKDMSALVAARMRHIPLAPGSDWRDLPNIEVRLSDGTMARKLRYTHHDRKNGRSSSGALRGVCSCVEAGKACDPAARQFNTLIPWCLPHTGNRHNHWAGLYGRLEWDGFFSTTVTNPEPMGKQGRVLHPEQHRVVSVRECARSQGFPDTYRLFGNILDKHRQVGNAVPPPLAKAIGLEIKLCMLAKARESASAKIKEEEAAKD

[17] = biological target: T1, Histone acetyltransferase KAT8 (Homo sapiens); test: Inhibition of human His-tagged MOF using constant concentration histone H4 substrate and varying levels of acetyl-CoA by radioactive acetylation assay
[18] = biological target: Histone acetyltransferase KAT2A (Homo sapiens, UniProt Q92830); test: Inhibition of recombinant human GST-tagged Gcn5 using H3 as substrate in presence of [3H]-acetyl-CoA by phosphor image analysis
Sequence of Histone acetyltransferase KAT2A (Q92830 whole entry): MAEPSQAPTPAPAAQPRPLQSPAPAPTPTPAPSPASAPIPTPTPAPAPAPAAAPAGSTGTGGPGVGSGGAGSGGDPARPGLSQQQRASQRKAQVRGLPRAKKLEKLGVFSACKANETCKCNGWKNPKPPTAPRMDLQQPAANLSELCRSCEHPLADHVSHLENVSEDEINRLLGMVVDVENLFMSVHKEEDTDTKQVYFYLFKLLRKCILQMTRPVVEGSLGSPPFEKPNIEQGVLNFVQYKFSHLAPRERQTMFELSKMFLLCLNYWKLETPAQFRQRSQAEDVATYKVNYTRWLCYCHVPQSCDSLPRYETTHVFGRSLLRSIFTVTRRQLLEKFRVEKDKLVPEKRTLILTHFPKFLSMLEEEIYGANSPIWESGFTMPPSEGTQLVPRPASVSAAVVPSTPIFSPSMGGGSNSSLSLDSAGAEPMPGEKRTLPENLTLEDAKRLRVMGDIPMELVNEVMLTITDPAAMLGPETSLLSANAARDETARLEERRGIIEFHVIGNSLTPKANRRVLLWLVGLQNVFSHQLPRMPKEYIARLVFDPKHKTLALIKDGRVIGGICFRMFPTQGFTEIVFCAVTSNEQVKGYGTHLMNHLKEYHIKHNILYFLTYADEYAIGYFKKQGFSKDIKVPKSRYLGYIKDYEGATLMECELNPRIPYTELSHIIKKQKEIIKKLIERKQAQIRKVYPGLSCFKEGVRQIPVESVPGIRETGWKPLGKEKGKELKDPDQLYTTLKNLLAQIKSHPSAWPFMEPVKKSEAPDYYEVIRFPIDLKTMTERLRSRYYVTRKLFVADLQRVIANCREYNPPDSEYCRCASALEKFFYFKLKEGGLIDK

[19] = biological target: T1, Histone acetyltransferase KAT8 (Homo sapiens); test: (§2) Binding affinity to human His-tagged MOF by SPR analysis
Procedure, shortened: (§3)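 hMOF catalytic domain (173-458), N-terminal His6, expressed in E. coli BL21(DE3), amine-coupled to a CM5 chip in 10 mM sodium acetate pH 4.0; SPR at 25 °C in HBS (20 mM HEPES pH 7.4, 200 mM NaCl, 0.5% DMSO). Analyte 5–100 μM injected 120 s at 30 μL/min, then 300 s dissociation; Kd from a steady-state fit.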

[20] = biological target: T2, Histone acetyltransferase KAT8; test: as §2; procedure, shortened: as §3

SMILES: CCN(CC)S(=O)(=O)c1ccc(/C=C/c2nc3cc(C)ccc3s2)cc1
- inhibition [1]: 14%
- inhibition [2]: 0%

SMILES: CCN(CC)S(=O)(=O)c1ccc(/C=C/c2nc3ccccc3s2)cc1F
- inhibition [1]: 18%
- inhibition [2]: 16%

SMILES: Cc1ccc(-c2cc(C(=O)O)c3cc4c(C(=O)O)cc(-c5ccc(C)o5)nc4cc3n2)o1
- IC50 [4]: 17 µM

SMILES: CN(C)S(=O)(=O)c1ccc(/C=C/c2nc3ccccc3s2)cc1
- inhibition [1]: 14%
- inhibition [2]: 9%

SMILES: CC1CCc2c(sc3nnn(CC(=O)Nc4cccc5ccccc45)c(=O)c23)C1 (configuration not stated)
- IC50 [4]: 25 µM

SMILES: O=S(=O)(Nc1ccccc1)c1ccc(/C=C/c2nc3ccccc3s2)cc1
- inhibition [1]: 25%
- inhibition [2]: 13%

SMILES: N#Cc1c(-c2ccccc2)cc(-c2cccs2)nc1SCC(=O)NCC(=O)O
- IC50 [4]: 74 µM

SMILES: CCN(CC)S(=O)(=O)c1ccc(/C=C/c2nc3ccc(F)cc3s2)cc1
- IC50 [4]: 6.6 to 40 µM

SMILES: O=C(CCCCCCC(=O)Nc1ccccc1)NO
- inhibition [5]: Dose-dependent effect

SMILES: O=C(Cc1cccc2ccccc12)Nc1ccc2nc(SCC(=O)N3CCCC3)sc2c1
- IC50 [4]: 14 µM

SMILES: CCN(CC)S(=O)(=O)c1ccc(/C=C/c2nc3cc(Cl)ccc3s2)cc1
- inhibition [1]: 89%
- IC50 [3]: 30 µM
- inhibition [2]: 64%

SMILES: COc1ccc(CNS(=O)(=O)c2ccc(/C=C/c3nc4ccccc4s3)cc2)cc1
- inhibition [1]: 28%
- inhibition [2]: 0%

SMILES: CCc1nnc(NC(=O)CCSCCC(=O)Nc2nnc(CC)s2)s1
- IC50 [4]: 18 µM

Further lines, with some results ahead:

- inhibition [1]: 12%
- inhibition [2]: 7%
SMILES: CCN(CC)S(=O)(=O)c1ccc(/C=C/c2nc3ccccc3s2)cc1Cl

- inhibition [1]: 82%
- IC50 [3]: 30 µM
- inhibition [2]: 57%
SMILES: CCN(CC)S(=O)(=O)c1ccc(/C=C/c2nc3cc(Br)ccc3s2)cc1

- inhibition [1]: 21%
- inhibition [2]: 5%
SMILES: CCN(CC)S(=O)(=O)c1ccc(/C=C/c2nc3ccc(Br)cc3s2)cc1

- inhibition [1]: 13%
- inhibition [2]: 14%
SMILES: CCN(CC)S(=O)(=O)c1ccc(/C=C/c2nc3cc(OC)ccc3s2)cc1

- inhibition [1]: 33%
- inhibition [2]: 17%
SMILES: Cc1ccc(CNS(=O)(=O)c2ccc(/C=C/c3nc4ccccc4s3)cc2)cc1

- inhibition [1]: 100%
- IC50 [4]: 27 µM
- IC50 [3]: 15 µM
- inhibition [2]: 100%
SMILES: CCCCCCCc1ccc(CCc2cccc(O)c2C(=O)O)cc1
- inhibition (HCT-116 [6]): Active

- inhibition [1]: 11%
- inhibition [2]: 1%
SMILES: O=S(=O)(NCc1ccccc1)c1ccc(/C=C/c2nc3ccccc3s2)cc1

- inhibition [1]: 30%
- inhibition [2]: 28%
SMILES: CCN(CC)S(=O)(=O)c1ccc(/C=C/c2nc3ccccc3s2)cc1C

- inhibition [1]: 96%
- IC50 [3]: 7.7 µM
- inhibition [2]: 95%
SMILES: CCN(CC)S(=O)(=O)c1ccc(/C=C/c2nc3cc(C)c(C)cc3s2)cc1

- inhibition [5]: Dose-dependent effect
- Ratio IC50 (Homo sapiens [7]): > 11
- inhibition [9]: inactive
- IC50 (Histone deacetylase 1): > 100 µM
- inhibition [10]: Dose-dependent effect
- Ratio IC50 (Homo sapiens [11]): > 11
- IC50 [12]: > 100 µM
- inhibition [1]: 100%
- inhibition [14]: Dose-dependent effect
- Ratio IC50 (Homo sapiens [15]): > 11
- IC50 [16]: > 100 µM
- inhibition [17]: Active
- IC50 [3]: 6 µM
- inhibition [2]: 93%
SMILES: CCN(CC)S(=O)(=O)c1ccc(/C=C/c2nc3ccccc3s2)cc1
- inhibition (HCT-116 [8]): Dose-dependent effect
- Activity (HCT-116 [13]): Active

- IC50 [18]: 100 µM
SMILES: C=C1C(=O)O[C@H](CCC)[C@H]1C(=O)O

- IC50 [4]: 23 µM
SMILES: Oc1cc(O)c2sc3nc(-c4cccs4)cc(-c4cccs4)c3c2n1

- IC50 [4]: 29 µM
SMILES: Cc1ccc(C2C(C(=O)c3cc4ccccc4o3)=C(O)C(=O)N2Cc2ccco2)cc1 (configuration not stated)

- inhibition [1]: 84%
- Activity [19]: Dose-dependent effect
- Kd [20]: 19 µM
- IC50 [3]: 40 µM
- inhibition [2]: 53%
SMILES: CCN(CC)S(=O)(=O)c1ccc(/C=C/c2nc3cc(F)ccc3s2)cc1
